# Measured values reported in ChEMBL document CHEMBL1126673, “6-[(aminoalkyl)amino]-substituted 7H-benzo[e]perimidin-7-ones as novel antineoplastic agents. Synthesis and biological evaluation” (J Med Chem, 1993).
# Experiments:
# L1210 = assay: Concentration of compound required to inhibit the cellular protein biosynthesis by 50%; assay type: functional, cell-based; details: Mus musculus
# Method in brief: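 Murine L1210 leukemia cells grown in RPMI 1640 with 5% fetal calf serum, penicillin/streptomycin, 37 °C, 5% CO2, passaged every 2–3 days. Log-phase cells seeded at final 0.05×10^6 cells/mL and exposed 48 h. Growth inhibition read as cellular protein content; EC50 = concentration giving 50% inhibition. At least four runs, mean ± SEM.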
# [1] = target: NADH-ubiquinone oxidoreductase chain 4 (Homo sapiens) (UniProt P03905); assay: (§1) Concentration of substrate at which the amount of total cytochrome c reduction is decreased by 10%; assay type: functional
# NADH-ubiquinone oxidoreductase chain 4 (Homo sapiens), sequence (P03905 whole entry, looked up): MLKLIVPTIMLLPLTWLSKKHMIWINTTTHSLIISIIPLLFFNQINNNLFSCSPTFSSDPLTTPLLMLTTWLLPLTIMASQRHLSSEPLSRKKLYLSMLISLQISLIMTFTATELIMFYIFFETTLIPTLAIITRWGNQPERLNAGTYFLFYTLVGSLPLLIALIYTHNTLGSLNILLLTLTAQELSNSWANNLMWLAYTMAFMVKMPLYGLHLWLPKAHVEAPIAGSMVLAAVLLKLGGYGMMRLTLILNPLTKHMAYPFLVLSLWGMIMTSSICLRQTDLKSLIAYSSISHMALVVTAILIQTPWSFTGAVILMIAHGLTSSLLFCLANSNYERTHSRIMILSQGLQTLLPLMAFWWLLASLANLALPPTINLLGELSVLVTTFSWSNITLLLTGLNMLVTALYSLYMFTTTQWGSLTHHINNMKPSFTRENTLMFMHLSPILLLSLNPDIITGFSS
# Method in brief: (§2)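 NADH dehydrogenase substrate assay: decrease in enzymatic cytochrome c reduction at low NADH. Mixture of […], 0–200 μM compound, 10 μM NADH, 0.125 units/mL NADH dehydrogenase, 50 μg/mL SOD, 0.50 M HEPES pH 7.4. IC10 = substrate concentration reducing total cytochrome c reduction by 10%.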
# [2] = target: NADH-ubiquinone oxidoreductase chain 4 (Homo sapiens) (UniProt P03905); assay: (§3) Activity of NADH dehydrogenase was determined; assay type: functional
# Method in brief: (§4)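 Enzymatic NADH oxidation stimulated by compound: reaction with 100 μM test compound, 100 μM NADH, NADH dehydrogenase at the stated activity, in 0.05 M HEPES pH 7.4.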
# P388 [3] = assay: ratio of medium survival time of the treated to the control mice at the dose of 12.50 (mg/kg); assay type: functional, Mus musculus
# P388 [4] = assay: ratio of medium survival time of the treated to the control mice at the dose of 3.12 (mg/kg); assay type: functional, Mus musculus
# P388 [5] = assay: ratio of medium survival time of the treated to the control mice at the dose of 6.25 (mg/kg); assay type: functional, Mus musculus
# [6] = Ratio of toxic deaths/survivors 7 days after the day 5 injection as a measure of drug toxicity at the dose of 12.50 (mg/kg); assay type: functional
# Method in brief: (§5)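 P388 leukemia model in (BALB/c × DBA/2) F1 mice, 10^6 cells ip on day 0. Toxicity was scored as toxic deaths/survivors 7 days after the day-5 injection.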
# [7] = NADH oxidation by the compound was determined; assay type: functional; method in brief: as §4
# [8] = Ratio of toxic deaths/survivors 7 days after the day 5 injection as a measure of drug toxicity at the dose of 6.25 (mg/kg); assay type: functional; method in brief: as §5
# [9] = Ratio of toxic deaths/survivors 7 days after the day 5 injection as a measure of drug toxicity at the dose of 3.12 (mg/kg); assay type: functional; method in brief: as §5
# Equus caballus = species on record: Equus caballus; assay: as §1; assay type: functional; method in brief: as §2
# [10] = as §3; assay type: functional; method in brief: as §4
# P388 [11] = assay: (§6) Ratio of medium survival time of the treated to the control mice at the dose of 100 (mg/kg); assay type: functional, Mus musculus
# P388 [12] = assay: Ratio of medium survival time of the treated to the control mice at the dose of 50 (mg/kg); assay type: functional, Mus musculus
# [13] = Ratio of toxic deaths/survivors 7 days after the day 5 injection as a measure of drug toxicity at the dose of 100 (mg/kg); assay type: organism-based; details: in vivo, 168 h; method in brief: as §5
# [14] = Ratio of toxic deaths/survivors 7 days after the day 5 injection as a measure of drug toxicity at the dose of 50 (mg/kg); assay type: organism-based; details: in vivo, 168 h; method in brief: as §5
# P388 [15] = assay: ratio of medium survival time of the treated to the control mice at the dose of 25 (mg/kg); assay type: functional, Mus musculus
# [16] = Ratio of toxic deaths/survivors 7 days after the day 5 injection as a measure of drug toxicity at the dose of 25 (mg/kg); assay type: organism-based; details: in vivo, 168 h; method in brief: as §5
# P388 [17] = assay: ratio of medium survival time of the treated to the control mice at the dose of 50 (mg/kg); assay type: functional, Mus musculus
# [18] = Ratio of toxic deaths/survivors 7 days after the day 5 injection as a measure of drug toxicity; details: 168 h; method in brief: as §5
# Mus musculus [19] = assay: as §6; assay type: functional
# [20] = Ratio of toxic deaths/survivors 7 days after the day 5 injection as a measure of drug toxicity at the dose of 200 (mg/kg); assay type: organism-based; details: in vivo, 168 h; method in brief: as §5
# Mus musculus [21] = assay: Ratio of medium survival time of the treated to the control mice at the dose of 200 (mg/kg); assay type: functional
structure (smiles),measurement,setting,value
O=C1c2ccccc2C(=O)c2c(NCCNCCO)ccc(NCCNCCO)c21 [AMETANTRONE],EC50,L1210,275 nM
same,IC10,[1],114000 nM
same,Activity,[2],0.75 units ml-1
same,T/C,P388 [3],300%
same,T/C,P388 [4],190%
same,T/C,P388 [5],210%
same,ToxD/Surv,[6],6
same,Oxidation,[7],8.8 µM/min
same,ToxD/Surv,[8],6
same,ToxD/Surv,[9],6
CCN(CC)CCNc1ccc2ncnc3c2c1C(=O)c1ccccc1-3,EC50,L1210,460 nM
same,IC10,Equus caballus,> 300000 nM
same,Activity,[10],0.75 U/mL
same,T/C,P388 [11],180%
same,T/C,P388 [12],140%
same,ToxD/Surv,[13],7
same,Activity,[7],7 µM/min
same,ToxD/Surv,[14],5
NCCNc1ccc2ncnc3c2c1C(=O)c1ccccc1-3,EC50,L1210,379 nM
same,IC10,Equus caballus,> 300000 nM
same,Activity,[10],0.75 U/mL
same,T/C,P388 [12],150%
same,T/C,P388 [15],140%
same,Activity,[7],4.5 µM/min
same,ToxD/Surv,[16],7
same,ToxD/Surv,[14],7
COc1cccc2c1C(=O)c1c(O)c3c(c(O)c1C2=O)C[C@@](O)(C(=O)CO)C[C@@H]3O[C@H]1C[C@H](N)[C@H](O)[C@H](C)O1,Activity,[2],0.15 units ml-1
same,Oxidation,[7],30.1 µM/min
CN(C)CCNc1ccc2ncnc3c2c1C(=O)c1ccccc1-3,EC50,L1210,203 nM
same,IC10,Equus caballus,> 300000 nM
same,Activity,[10],0.75 U/mL
same,T/C,P388 [11],209%
same,T/C,P388 [17],155%
same,ToxD/Surv,[13],6
same,Activity,[7],6.5 µM/min
same,ToxD/Surv,[14],6
O=C1c2ccccc2-c2ncnc3ccc(NCCNCCO)c1c23,EC50,L1210,296 nM
same,IC10,[1]; Equus caballus,> 300000 nM
same,Activity,[10],0.75 U/mL
same,T/C,P388 [11],255%
same,T/C,P388 [12],173%
same,Activity,[7],7.4 µM/min
same,ToxD/Surv,[18],7
CNCCNc1ccc2ncnc3c2c1C(=O)c1ccccc1-3,EC50,L1210,268 nM
same,IC10,Equus caballus,> 300000 nM
same,Activity,[10],0.75 U/mL
same,T/C,P388 [11],164%
same,T/C,P388 [12],146%
same,ToxD/Surv,[13],6
same,Activity,[7],7.6 µM/min
same,ToxD/Surv,[14],6
NCCCNc1ccc2ncnc3c2c1C(=O)c1ccccc1-3,EC50,L1210,546 nM
same,IC10,Equus caballus,> 300000 nM
same,Activity,[10],0.75 U/mL
same,T/C,P388 [11],127%
same,T/C,P388 [12],127%
same,ToxD/Surv,[13],4
same,Activity,[7],4.7 µM/min
same,ToxD/Surv,[14],7
Nc1ccc2ncnc3c2c1C(=O)c1ccccc1-3,EC50,L1210,945 nM
same,T/C,Mus musculus [19],100%
same,ToxD/Surv,[13],0
same,ToxD/Surv,[20],0
same,T/C,Mus musculus [21],100%
COc1cccc2c1C(=O)c1c(O)c3c(c(O)c1C2=O)C[C@@](O)(C(C)=O)C[C@@H]3O[C@H]1C[C@H](N)[C@H](O)[C@H](C)O1,IC10,[1]; Equus caballus,2000 nM
same,Activity,[2],0.15 units ml-1
same,Oxidation,[7],33 µM/min
